Laboratory results as given in ChEMBL document CHEMBL1131335, “Modulation of receptor and receptor subtype affinities using diastereomeric and enantiomeric monosaccharide scaffolds as a means to structural and biological diversity. A new route to ether synthesis” (J Med Chem, 1998).
Each block holds one molecule with its values, some of them ahead of it.

Columns and labels:
Substance-P receptor [1] = biological target: T1, Substance-P receptor (Homo sapiens, UniProt P25103); assay: Binding affinity was measured for Tachykinin receptor 1; Did not bind
Somatostatin receptor = assay: Binding affinity was measured for SRIF receptor on AtT-20 mouse pituitary cells; assay type: cell-based; settings: pituitary gland cell
Substance-P receptor [2] = biological target: T1, Substance-P receptor; assay: Binding affinity was measured for Tachykinin receptor 1
[3] = biological target: Somatostatin receptor type 3 (Homo sapiens, UniProt P32745); assay: Binding affinity for human receptor subtype hSSTR3.
How it was run: (§1)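 Radioligand competition on membranes from CHO-K1 cells expressing hSSTR1–5, in 50 mM Tris-HCl pH 7.8 with 1 mM EGTA, 5 mM MgCl2 and protease inhibitors (leupeptin, pepstatin, bacitracin, aprotinin). Tracer was [125I-Tyr11]SRIF-14 at 0.1 nM final. Compounds ran 0.01–10,000 nM as seven-point full-log titrations, in triplicate, in at least two separate experiments. Incubation was 45 min at room temperature, then filtration onto PEI-pretreated GF/C filters and scintillation counting.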

[4] = biological target: T2, Somatostatin receptor type 5 (Homo sapiens, UniProt P35346); assay: Binding affinity for human receptor subtype hSSTR5.
How it was run: as §1, with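 “aprotinin).” for “aprotinin). Tracer was [125I-Tyr11]SRIF-14 at 0.1 nM final.”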

[5] = biological target: Somatostatin receptor type 1 (Homo sapiens, UniProt P30872); assay: Binding affinity for human receptor subtype hSSTR1
How it was run: as §1, with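 “aprotinin).” for “aprotinin). Tracer was [125I-Tyr11]SRIF-14 at 0.1 nM final.”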

[6] = biological target: Somatostatin receptor type 2 (Homo sapiens, UniProt P30874); assay: Binding affinity for human receptor subtype hSSTR2
How it was run: as §1, with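 “aprotinin).” for “aprotinin). Tracer was [125I-Tyr11]SRIF-14 at 0.1 nM final.”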

[7] = biological target: Somatostatin receptor type 4 (Homo sapiens, UniProt P31391); assay: Binding affinity for human receptor subtype hSSTR4.; how it was run: as §1
[8] = biological target: T2, Somatostatin receptor type 5; assay: Binding affinity for human receptor subtype hSSTR5.; Did not bind; how it was run: as §1

T1 sequence (P25103 whole entry): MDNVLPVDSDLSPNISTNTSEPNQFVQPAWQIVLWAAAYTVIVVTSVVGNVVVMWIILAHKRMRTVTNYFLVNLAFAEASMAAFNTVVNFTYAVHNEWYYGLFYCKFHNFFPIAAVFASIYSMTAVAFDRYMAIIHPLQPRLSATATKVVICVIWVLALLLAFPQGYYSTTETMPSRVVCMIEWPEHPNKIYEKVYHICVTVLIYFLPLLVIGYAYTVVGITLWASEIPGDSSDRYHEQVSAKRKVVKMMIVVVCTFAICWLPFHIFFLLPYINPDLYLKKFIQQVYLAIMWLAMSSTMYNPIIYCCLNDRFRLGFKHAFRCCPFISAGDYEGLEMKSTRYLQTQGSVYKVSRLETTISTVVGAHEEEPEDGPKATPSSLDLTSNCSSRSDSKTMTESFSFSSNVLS
T2 sequence (P35346 whole entry): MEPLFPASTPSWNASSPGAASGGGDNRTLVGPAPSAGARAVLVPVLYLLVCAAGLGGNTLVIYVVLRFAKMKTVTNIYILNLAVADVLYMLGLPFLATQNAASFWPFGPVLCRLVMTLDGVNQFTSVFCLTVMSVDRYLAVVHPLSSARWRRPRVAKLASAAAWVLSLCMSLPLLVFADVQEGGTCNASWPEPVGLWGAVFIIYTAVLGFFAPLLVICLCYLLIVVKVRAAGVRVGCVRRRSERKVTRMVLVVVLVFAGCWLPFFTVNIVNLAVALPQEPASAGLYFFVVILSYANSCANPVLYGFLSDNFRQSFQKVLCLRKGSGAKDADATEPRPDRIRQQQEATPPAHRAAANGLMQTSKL
Sequence of Somatostatin receptor type 3 (P32745 whole entry): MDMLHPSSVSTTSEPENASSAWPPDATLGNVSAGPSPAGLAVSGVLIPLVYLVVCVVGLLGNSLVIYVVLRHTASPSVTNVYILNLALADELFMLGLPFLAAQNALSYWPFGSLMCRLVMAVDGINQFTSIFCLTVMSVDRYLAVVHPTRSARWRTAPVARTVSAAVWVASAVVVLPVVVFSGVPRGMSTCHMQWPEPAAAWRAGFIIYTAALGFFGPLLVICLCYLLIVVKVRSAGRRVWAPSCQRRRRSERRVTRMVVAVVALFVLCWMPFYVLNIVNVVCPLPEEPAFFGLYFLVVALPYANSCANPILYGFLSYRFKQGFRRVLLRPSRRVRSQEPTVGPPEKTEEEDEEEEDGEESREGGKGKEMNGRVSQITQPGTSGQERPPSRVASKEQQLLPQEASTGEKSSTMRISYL
Sequence of Somatostatin receptor type 2 (P30874 whole entry): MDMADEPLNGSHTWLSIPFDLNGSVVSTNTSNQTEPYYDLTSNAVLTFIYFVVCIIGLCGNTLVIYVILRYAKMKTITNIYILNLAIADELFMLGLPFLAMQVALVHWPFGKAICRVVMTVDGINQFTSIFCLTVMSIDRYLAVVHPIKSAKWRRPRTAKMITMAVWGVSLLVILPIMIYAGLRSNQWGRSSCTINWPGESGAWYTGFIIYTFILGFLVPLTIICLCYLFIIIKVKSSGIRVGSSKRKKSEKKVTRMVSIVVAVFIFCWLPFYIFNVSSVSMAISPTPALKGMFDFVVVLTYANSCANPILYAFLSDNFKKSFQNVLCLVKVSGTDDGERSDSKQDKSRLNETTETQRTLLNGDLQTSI
Sequence of Somatostatin receptor type 1 (P30872 whole entry): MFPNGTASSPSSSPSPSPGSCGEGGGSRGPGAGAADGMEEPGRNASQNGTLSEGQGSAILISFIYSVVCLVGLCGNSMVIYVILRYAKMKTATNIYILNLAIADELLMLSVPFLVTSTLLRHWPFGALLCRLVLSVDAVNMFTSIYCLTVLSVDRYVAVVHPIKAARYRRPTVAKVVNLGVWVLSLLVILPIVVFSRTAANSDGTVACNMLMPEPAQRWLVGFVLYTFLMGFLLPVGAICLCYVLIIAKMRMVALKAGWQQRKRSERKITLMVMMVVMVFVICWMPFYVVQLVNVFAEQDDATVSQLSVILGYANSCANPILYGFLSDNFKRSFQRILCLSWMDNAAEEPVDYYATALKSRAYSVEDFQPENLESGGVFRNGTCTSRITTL
Sequence of Somatostatin receptor type 4 (P31391 whole entry): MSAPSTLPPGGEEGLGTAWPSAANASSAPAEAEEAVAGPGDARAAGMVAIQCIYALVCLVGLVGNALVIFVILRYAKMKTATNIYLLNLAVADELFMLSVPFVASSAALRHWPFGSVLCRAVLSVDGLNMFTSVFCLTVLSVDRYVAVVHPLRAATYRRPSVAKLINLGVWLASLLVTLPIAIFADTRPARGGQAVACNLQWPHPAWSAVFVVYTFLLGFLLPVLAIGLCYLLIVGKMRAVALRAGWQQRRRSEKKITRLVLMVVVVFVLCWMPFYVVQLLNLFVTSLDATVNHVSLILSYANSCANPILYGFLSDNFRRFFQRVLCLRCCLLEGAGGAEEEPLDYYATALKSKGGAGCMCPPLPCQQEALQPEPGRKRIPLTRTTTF

Compound: NCCCCCOC[C@H]1O[C@@H](OCCc2c[nH]c3ccccc23)[C@H](OCc2ccccc2)C[C@@H]1OCc1ccccc1
IC50 (Somatostatin receptor): 8.4 µM

Compound: OCCCCCNC[C@H]1O[C@@H](OCCc2c[nH]c3ccccc23)[C@H](OCc2ccccc2)[C@@H](OCc2ccccc2)[C@@H]1OCc1ccccc1
IC50 (Somatostatin receptor): 14 µM

Compound: Fc1ccc(COC[C@H]2O[C@@H](OCCc3c[nH]c4ccccc34)[C@H](OCc3ccc4ccccc4c3)[C@@H](OCc3ccccc3)[C@@H]2OCc2ccccc2)cc1
IC50 (Substance-P receptor [1]): Not Active

Compound: NCCCCCCOC[C@H]1O[C@@H](OCCc2c[nH]c3ccccc23)[C@H](OCc2ccccc2)C[C@@H]1OCc1ccccc1
IC50 (Somatostatin receptor): 7 µM

Compound: Fc1ccc(OC[C@H]2O[C@@H](OCCc3c[nH]c4ccccc34)[C@H](OCc3ccc4ccccc4c3)[C@@H](OCc3ccccc3)[C@@H]2OCc2ccccc2)cc1
IC50 (Substance-P receptor [1]): Not Active

Compound: NCCCCCOC[C@H]1O[C@@H](OCCc2c[nH]c3ccccc23)[C@H](OCc2c[nH]cn2)C[C@@H]1OCc1ccccc1
IC50 (Somatostatin receptor): 4.1 µM

Compound: CO[C@@H]1O[C@H](COCCCCCN)[C@@H](OCc2ccccc2)[C@H](OCc2c[nH]cn2)[C@H]1OCc1ccccc1
IC50 (Somatostatin receptor): 5.6 µM

The next lines start with the values.

IC50 (Substance-P receptor [1]): Not Active
Compound: CC(=O)NCCCCCOC[C@H]1O[C@@H](OCCc2c[nH]c3ccccc23)[C@H](OCc2ccc3ccccc3c2)[C@@H](OCc2ccccc2)[C@@H]1OCc1ccccc1

IC50 (Substance-P receptor [2]): 0.209 µM
Compound: CC(=O)NCCCCCOC[C@H]1O[C@@H](OCCc2c[nH]c3ccccc23)[C@H](OCc2ccc(F)cc2)[C@@H](OCc2ccccc2)[C@@H]1OCc1ccccc1

Ki [3]: 0.6 µM | Ki [4]: 1.3 µM | Ki [5]: 2.1 µM | IC50 (Somatostatin receptor): 13 µM | Ki [6]: 0.6 µM | Ki [7]: 0.5 µM
Compound: NCCCCCNC[C@H]1O[C@@H](OCCc2c[nH]c3ccccc23)[C@H](OCc2ccccc2)[C@@H](OCc2ccccc2)[C@@H]1OCc1ccccc1

IC50 (Substance-P receptor [1]): Not Active
Compound: Fc1ccc(CO[C@H]2[C@H](OCCc3c[nH]c4ccccc34)O[C@H](COCc3ccc4ccccc4c3)[C@@H](OCc3ccccc3)[C@@H]2OCc2ccccc2)cc1

Ki [8]: Not Active
Compound: NCCCCCOC[C@@H]1O[C@H](OCCc2c[nH]c3ccccc23)[C@H](OCc2c[nH]cn2)[C@H](OCc2ccccc2)[C@H]1OCc1ccccc1

IC50 (Somatostatin receptor): 22 µM
Compound: NCCCCCOC[C@H]1O[C@@H](CCc2c[nH]c3ccccc23)[C@H](OCc2ccccc2)[C@@H](OCc2ccccc2)[C@@H]1OCc1ccccc1

IC50 (Somatostatin receptor): 5.9 µM
Compound: CO[C@@H]1O[C@H](COCCCCCN)[C@@H](OCc2ccccc2)[C@H](OCc2ccccc2)[C@H]1OCc1ccccc1

IC50 (Somatostatin receptor): 5.1 µM
Compound: OCCCCCCNC[C@H]1O[C@@H](OCCc2c[nH]c3ccccc23)[C@H](OCc2ccccc2)C[C@@H]1OCc1ccccc1

IC50 (Substance-P receptor [2]): 0.065 µM
Compound: C[C@@H](O)[C@@H]1NC(=O)[C@H](Cc2ccc(F)cc2)NC(=O)[C@@H](Cc2c[nH]c3ccccc23)NC(=O)[C@H](Cc2ccc3ccccc3c2)NC(=O)[C@@H]2CCCN2C(=O)[C@H](Cc2ccccc2)NC1=O
